According to ChEMBL document CHEMBL1817572, “New, potent, selective, and short-acting peptidic V1a receptor agonists” (J Med Chem, 2011):
Numbered stars: 1 amine (or outer) side, 2 acyl side, 3 side chain; on linkers, the order of the positions; unused ones are H or OH. Bridge positions count the residues as written; N and C are the ends. Square brackets hold non-standard residues; d marks the D form. Peptide text beside a SMILES is read from it. Orn(iPr) = CC(C)NCCC[C@H](N)C(=O)O; X1 = CCNCCC[C@H](N[*:1])C(=O)[*:2]; Orn = NCCC[C@H](N)C(=O)O; Dab = NCC[C@H](N)C(=O)O

Legend:
Homo sapiens [1] = organism: Homo sapiens; assay: Selectivity ratio of EC50 for human vasopressin V1b receptor to EC50 for human vasopressin V1a receptor
Oxytocin receptor = molecular target: T1, Oxytocin receptor (Homo sapiens, UniProt P30559); assay: Agonist activity at human OT receptor expressed in CHO-K1 cells by luciferase reporter gene assay; format: functional, cell-based
T1 sequence (P30559 whole entry): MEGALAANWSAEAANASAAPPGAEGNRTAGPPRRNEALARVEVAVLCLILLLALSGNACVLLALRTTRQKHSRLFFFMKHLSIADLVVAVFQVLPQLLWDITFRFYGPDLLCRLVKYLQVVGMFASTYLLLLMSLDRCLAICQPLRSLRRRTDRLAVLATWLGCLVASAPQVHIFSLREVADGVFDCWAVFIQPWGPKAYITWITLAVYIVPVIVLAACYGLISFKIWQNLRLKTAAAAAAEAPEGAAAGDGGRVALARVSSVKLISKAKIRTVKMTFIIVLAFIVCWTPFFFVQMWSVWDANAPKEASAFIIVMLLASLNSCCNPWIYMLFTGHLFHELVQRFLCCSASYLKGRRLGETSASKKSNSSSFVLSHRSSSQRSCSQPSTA

Homo sapiens [2] = organism: Homo sapiens; assay: Selectivity ratio of EC50 for human oxytocin receptor to EC50 for human vasopressin V1a receptor
Rattus norvegicus [3] = assay: Vasoconstriction in Wistar rat assessed as decay in vasopressive duration of action at 1 nmol/kg, iv bolus measured over 10 sec interval; format: functional
Method in brief: (§1)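 Fasted male Wistar rats (206–340 g) under isoflurane, then thiobutabarbital 150 mg/kg ip, ventilated, 37–38 °C, with carotid pressure and jugular dosing. Dibenamine 1.8 mg/rat iv pretreatment. Sequence: iv boluses (0.5 mL/kg) of heparinized vehicle, then two reference doses of 0.1 nmol/kg, then two test doses; one matches the reference diastolic pressure rise. Relative duration = reference decay rate / test decay rate; mean ± SEM.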

[4] = molecular target: Vasopressin V1a/V2 (Homo sapiens) (UniProt P30518+P37288); assay: Selectivity ratio of EC50 for human vasopressin V2 receptor to EC50 for human vasopressin V1a receptor
Vasopressin V1a/V2 (Homo sapiens), sequence (P30518 whole entry, looked up): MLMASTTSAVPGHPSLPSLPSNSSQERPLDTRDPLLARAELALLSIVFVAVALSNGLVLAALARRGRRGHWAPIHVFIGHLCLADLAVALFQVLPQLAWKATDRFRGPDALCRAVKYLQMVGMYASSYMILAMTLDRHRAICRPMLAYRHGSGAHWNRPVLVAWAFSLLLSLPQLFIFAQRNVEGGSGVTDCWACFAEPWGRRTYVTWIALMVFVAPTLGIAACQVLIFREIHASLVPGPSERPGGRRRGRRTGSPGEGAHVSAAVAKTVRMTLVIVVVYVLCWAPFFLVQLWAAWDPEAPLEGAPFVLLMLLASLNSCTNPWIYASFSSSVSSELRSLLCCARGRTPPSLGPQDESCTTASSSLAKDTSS
Vasopressin V1a/V2 (Homo sapiens), sequence (P37288 whole entry, looked up): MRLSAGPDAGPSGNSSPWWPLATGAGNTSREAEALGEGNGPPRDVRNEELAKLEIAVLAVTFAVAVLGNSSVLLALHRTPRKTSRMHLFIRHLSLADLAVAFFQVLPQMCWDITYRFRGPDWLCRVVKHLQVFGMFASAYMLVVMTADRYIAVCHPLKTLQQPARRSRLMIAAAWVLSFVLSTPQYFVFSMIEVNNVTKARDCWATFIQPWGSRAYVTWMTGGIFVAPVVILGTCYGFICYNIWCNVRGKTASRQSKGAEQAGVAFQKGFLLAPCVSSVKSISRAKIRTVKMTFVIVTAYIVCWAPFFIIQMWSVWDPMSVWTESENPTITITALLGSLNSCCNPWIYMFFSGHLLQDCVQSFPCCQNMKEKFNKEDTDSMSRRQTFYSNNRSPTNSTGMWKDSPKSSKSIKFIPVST

Vasopressin V2 receptor [5] = molecular target: T2, Vasopressin V2 receptor (Homo sapiens, UniProt P30518); assay: Agonist activity at recombinant human vasopressin V2 receptor expressed in HEK293 cells by luciferase reporter gene assay; format: functional, cell-based
T2 sequence (P30518 whole entry): as the sequence (P30518 whole entry, looked up) above

Vasopressin V1a receptor [6] = molecular target: Vasopressin V1a receptor (Rattus norvegicus, UniProt P30560); assay: Agonist activity at recombinant rat vasopressin V1a receptor expressed in HEK293 cells by luciferase reporter gene assay; format: functional, cell-based; settings: read-out: EC50
Vasopressin V1a receptor (Rattus norvegicus, UniProt P30560), sequence (P30560 whole entry): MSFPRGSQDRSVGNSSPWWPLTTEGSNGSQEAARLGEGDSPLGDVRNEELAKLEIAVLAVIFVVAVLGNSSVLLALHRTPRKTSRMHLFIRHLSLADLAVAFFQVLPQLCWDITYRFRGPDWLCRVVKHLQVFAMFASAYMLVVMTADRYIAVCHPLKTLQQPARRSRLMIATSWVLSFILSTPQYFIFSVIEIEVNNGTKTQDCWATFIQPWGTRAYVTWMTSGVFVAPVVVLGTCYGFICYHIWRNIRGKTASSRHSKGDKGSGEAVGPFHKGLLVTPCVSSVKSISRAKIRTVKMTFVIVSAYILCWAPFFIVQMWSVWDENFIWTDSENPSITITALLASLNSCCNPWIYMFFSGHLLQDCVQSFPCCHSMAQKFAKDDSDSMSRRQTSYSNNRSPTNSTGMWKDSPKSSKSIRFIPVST

Vasopressin V1b receptor = molecular target: T3, Vasopressin V1b receptor (Homo sapiens, UniProt P47901); assay: Agonist activity at recombinant human vasopressin V1b receptor expressed in Flp-In-293 cells by luciferase reporter gene assay; format: functional, cell-based; settings: read-out: EC50
T3 sequence (P47901 whole entry): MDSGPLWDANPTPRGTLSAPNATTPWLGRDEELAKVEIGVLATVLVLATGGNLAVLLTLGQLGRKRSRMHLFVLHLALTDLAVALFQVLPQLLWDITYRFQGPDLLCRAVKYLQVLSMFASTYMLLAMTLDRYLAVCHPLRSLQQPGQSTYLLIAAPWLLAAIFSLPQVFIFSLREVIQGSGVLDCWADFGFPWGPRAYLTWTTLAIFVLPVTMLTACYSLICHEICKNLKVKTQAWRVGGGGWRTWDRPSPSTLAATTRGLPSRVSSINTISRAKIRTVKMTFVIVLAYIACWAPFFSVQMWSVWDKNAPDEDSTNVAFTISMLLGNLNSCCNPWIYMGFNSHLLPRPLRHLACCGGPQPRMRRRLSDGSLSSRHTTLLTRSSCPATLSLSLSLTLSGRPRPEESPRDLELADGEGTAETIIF
Method in brief: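 Reporter gene assays in HEK293 cells transiently cotransfected with V1a (human or rat) or human V2 receptor vector plus NFAT-luciferase (V1a) or CRE-luciferase (V2) reporter; V1b in Flp-In-293 stably expressing receptor, OT in CHO-K1 stably expressing receptor, both transiently transfected with NFAT-luciferase. Two days post-transfection, peptides added for 5 h at 37 °C, lysis with luciferin, luminescence read.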

Vasopressin V1a receptor [7] = molecular target: T4, Vasopressin V1a receptor (Homo sapiens, UniProt P37288); assay: Agonist activity at recombinant human vasopressin V1a receptor expressed in HEK293 cells by luciferase reporter gene assay; format: functional, cell-based; settings: read-out: EC50
Target sequence in this assay (P37288 whole entry): as the sequence (P37288 whole entry, looked up) above

Rattus norvegicus [8] = assay: Vasoconstriction in Wistar rat assessed as assessed as decay in vasopressive duration of action at 6 nmol/kg, iv bolus measured over 10 sec interval; format: functional; method in brief: as §1
Rattus norvegicus [9] = assay: Vasoconstriction in Wistar rat assessed as assessed as decay in vasopressive duration of action at 0.2 nmol/kg, iv bolus measured over 10 sec interval; format: functional
Vasopressin V1a receptor [10] = molecular target: T4, Vasopressin V1a receptor; assay: Partial agonist activity at recombinant human vasopressin V1a receptor expressed in HEK293 cells by luciferase reporter gene assay; format: functional, cell-based
Method in brief: (§2)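 Same luciferase reporter systems (OT in stable CHO-K1, V1b in stable Flp-In-293, each with transient NFAT-luciferase; V1a in HEK293 with NFAT-luciferase, V2 in HEK293 with CRE-luciferase). Peptides added for 5 h at 37 °C two days post-transfection, luminescence read. Partial agonism means efficacy <70%.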
Target sequence in this assay (P37288 whole entry, looked up): as above

Vasopressin V2 receptor [11] = molecular target: T2, Vasopressin V2 receptor; assay: Partial agonist activity at recombinant human vasopressin V2 receptor expressed in HEK293 cells by luciferase reporter gene assay; format: functional, cell-based; method in brief: as §2
[12] = molecular target: T5, Vasopressin V1b receptor (Homo sapiens) (UniProt P47901); assay: Partial agonist activity at recombinant human vasopressin V1b receptor expressed in Flp-In-293 cells by luciferase reporter gene assay; format: functional, cell-based; method in brief: as §2
T5 sequence (whole entry): T3 sequence (P47901 whole entry)

SMILES	Ratio EC50 (Homo sapiens [1])	EC50 (Oxytocin receptor; cho-k1, read-out: EC50) [µM]	EC50 (Oxytocin receptor; read-out: pEC50 (converted)) [µM]	Ratio EC50 (Homo sapiens [2])	Ratio EC50 [4]	EC50 (Vasopressin V2 receptor [5]; hek293, read-out: EC50) [µM]	EC50 (Vasopressin V2 receptor [5]; read-out: pEC50 (converted)) [µM]	EC50 (Vasopressin V1a receptor [6]) [nM]	EC50 (Vasopressin V1b receptor) [nM]	EC50 (Vasopressin V1a receptor [7]) [nM]	Time (Rattus norvegicus [3]) [unitless ratio]	Time (Rattus norvegicus [8]) [unitless ratio]	Time (Rattus norvegicus [9]) [min]	Efficacy (Vasopressin V1a receptor [10]) [%]	EC50 (Oxytocin receptor; read-out: EC50) [µM]	Efficacy (Vasopressin V2 receptor [11]) [%]	EC50 (Vasopressin V2 receptor [5]; read-out: EC50) [µM]	Efficacy [12] [%]
CC[C@H](C)[C@@H]1NC(=O)[C@H](Cc2ccccc2)NC(=O)[C@@H](N)CSSC[C@@H](C(=O)N2CCC[C@H]2C(=O)N[C@@H](CCCNC(C)C)C(=O)NCC(N)=O)NC(=O)[C@H](CC(N)=O)NC(=O)[C@H](CCC(N)=O)NC1=O (H-CFIQNCP[Orn(iPr)]G-NH2; disulfide 1-6)	110	–	–	86	760	–	–	0.13	44	0.38	–	–	2.3	< 70	0.033	< 70	0.29	–
CCNCCC[C@H](NC(=O)[C@@H]1CCCN1C(=O)[C@@H]1CSSC[C@H](N)C(=O)N[C@@H](Cc2ccccc2)C(=O)N[C@@H]([C@@H](C)CC)C(=O)N[C@@H](CCC(N)=O)C(=O)N[C@@H](CC(N)=O)C(=O)N1)C(=O)NCC(N)=O (H-CFIQNCP[X1]G-NH2; disulfide 1-6)	56	–	–	56	450	–	–	0.16	32	0.57	–	–	2.1	–	0.032	< 70	0.26	< 70

Further lines, with some results ahead:

Ratio EC50 (Homo sapiens [1])	EC50 (Oxytocin receptor; cho-k1, read-out: EC50) [µM]	EC50 (Oxytocin receptor; read-out: pEC50 (converted)) [µM]	Ratio EC50 (Homo sapiens [2])	Ratio EC50 [4]	EC50 (Vasopressin V2 receptor [5]; hek293, read-out: EC50) [µM]	EC50 (Vasopressin V2 receptor [5]; read-out: pEC50 (converted)) [µM]	EC50 (Vasopressin V1a receptor [6]) [nM]	EC50 (Vasopressin V1b receptor) [nM]	EC50 (Vasopressin V1a receptor [7]) [nM]	SMILES	Time (Rattus norvegicus [3]) [unitless ratio]	Time (Rattus norvegicus [8]) [unitless ratio]	Time (Rattus norvegicus [9]) [min]	Efficacy (Vasopressin V1a receptor [10]) [%]	EC50 (Oxytocin receptor; read-out: EC50) [µM]	Efficacy (Vasopressin V2 receptor [11]) [%]	EC50 (Vasopressin V2 receptor [5]; read-out: EC50) [µM]	Efficacy [12] [%]
36	> 10	> 10	> 5800	> 5800	> 10	> 10	1	62	1.7	CC[C@H](C)[C@@H]1NC(=O)[C@H](Cc2ccccc2)NC(=O)[C@@H](N)CSSC[C@@H](C(=O)N2CCC[C@H]2C(=O)N[C@@H](CCCN)C(=O)NCC(N)=O)NC(=O)[C@H](CC(N)=O)NC(=O)[C@H](CC(=O)N(C)C)NC1=O (H-CFID(NMe2)NCP[Orn]G-NH2; disulfide 1-6)	1.6	–	–	–	–	–	–	–
12	> 10	> 10	> 3400	> 3400	> 10	> 10	2	37	2.9	CC[C@H](C)[C@@H]1NC(=O)[C@H](Cc2ccccc2)NC(=O)[C@@H](N)CSSC[C@@H](C(=O)N2CCC[C@H]2C(=O)N[C@@H](CCN)C(=O)NCC(N)=O)NC(=O)[C@H](CC(N)=O)NC(=O)[C@H](CC(N)=O)NC1=O (H-CFINNCP[Dab]G-NH2; disulfide 1-6)	–	2	–	–	–	–	–	–
120	> 10	> 10	> 10000	> 10000	> 10	> 10	8	120	0.99	CCNCCC[C@H](NC(=O)[C@@H]1CCCN1C(=O)[C@@H]1CSSC[C@H](N)C(=O)N[C@@H](Cc2ccccc2)C(=O)N[C@@H]([C@@H](C)CC)C(=O)N[C@@H](CC(N)=O)C(=O)N[C@@H](CC(N)=O)C(=O)N1)C(=O)NCC(N)=O (H-CFINNCP[X1]G-NH2; disulfide 1-6)	–	2.4	–	–	–	–	–	–
